According to ChEMBL document CHEMBL4043069, “Streptenols F-I Isolated from the Marine-Derived Streptomyces misionensis BAT-10-03-023” (2017):

Columns and labels:
Type in all cases: functional
[1] = tested on: PSN1; experiment: Cytotoxicity against human PSN1 cells assessed as inhibition of cell growth
Method in brief: (§1)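 Human tumour lines were used: A-549 lung carcinoma, MDA-MB-231 breast adenocarcinoma, HT-29 colorectal carcinoma and PSN1 pancreatic adenocarcinoma. The compounds were tested across doses. GI50, the concentration giving 50% growth inhibition, was derived from dose-response data by a literature procedure. Survival was estimated with the National Cancer Institute algorithm, and three dose-response parameters were calculated.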

[2] = tested on: A549; experiment: Cytotoxicity against human A549 cells assessed as inhibition of cell growth; method in brief: as §1
[3] = tested on: HT-29; experiment: Cytotoxicity against human HT-29 cells assessed as inhibition of cell growth; method in brief: as §1
[4] = tested on: MDA-MB-231; experiment: Cytotoxicity against human MDA-MB-231 cells assessed as inhibition of cell growth; method in brief: as §1

SMILES | GI50 [1] | GI50 [2] | GI50 [3] | GI50 [4]
C/C=C/CCC(=O)C[C@@H](O)CCO[C@]1(CC/C=C/C)C[C@@H](O)CCO1 | 28 µM | 28 µM | 28 µM | 28 µM
C/C=C/C=C/C(=O)C[C@H](CCO)OC | 50 µM | 50 µM | 49 µM | 30 µM
C/C=C/CCC(=O)C[C@@H](O)CCO | 54 µM | 54 µM | 54 µM | 54 µM
C/C=C/C=C/C(=O)CC(CCO)OCC[C@H](O)CC(=O)/C=C/C=C/C (some centres undefined) | 29 µM | 29 µM | 29 µM | 29 µM
C/C=C/C=C/C(=O)CC(CCO)OCC[C@H](O)CC(=O)CC/C=C/C (some centres undefined) | 28 µM | 28 µM | 28 µM | 28 µM
C/C=C/C=C/C(=O)C[C@@H](O)CCO | 54 µM | 54 µM | 54 µM | 54 µM
